# Measured values: ChEMBL document CHEMBL1123240 (J Med Chem, 1986)
# Assays:
# Rattus norvegicus [1] = organism: Rattus norvegicus; assay: Compound was tested for inhibition of hippocampal excitatory neurotransmission in schaffer collateral -CA1 pyramidal cells; type: functional
# How it was run: (§1)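 Transverse hippocampal slices, 450 μm, from 30–90-day-old male Holtzman rats. Held at 30 °C, submerged in stirred medium (10 mM glucose, 124 mM NaCl, 3.3 mM KCl, 2.4 mM MgSO4, 2.5 mM CaCl2, 1.2 mM KH2PO4, 26 mM NaHCO3; 95:5 O2/CO2, pH 7.4). Evoked synaptic field potentials recorded extracellularly; CA1 electrodes in stratum radiatum. Drug started at threshold and doubled every 4 min. IC50 from fraction of uninhibited response versus log concentration.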
# Rattus norvegicus [2] = organism: Rattus norvegicus; assay: Compound was tested for inhibition of Lateral perforant path(LPP) neurotransmission in hippocampus; type: functional; how it was run: as §1
# Rattus norvegicus [3] = organism: Rattus norvegicus; assay: Compound was tested for inhibition of Medial perforant path(MPP) neurotransmission in hippocampus; type: functional
# Rattus norvegicus [4] = organism: Rattus norvegicus; assay: Compound was evaluated for its ability to displace [3H]APB from rat brain synaptic plasma membrane preparations
# [5] = Ratio of IC50 of Lateral perforant path(LPP) to IC50 of [3H]- binding; type: tissue-based
# How it was run: (§2)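 Ratio of IC50 values. For line 8, LPP IC50 from slice recording over [3H]APB binding IC50. Each IC50 is a weighted mean of IC50s calculated for each experimental point, or for steep agonist-like curves is read directly from the log concentration–response curve.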
# [6] = Ratio of IC50 of Medial perforant path(MPP) to IC50 of Lateral perforant path(LPP); type: functional; how it was run: as §2
# Rattus norvegicus [7] = organism: Rattus norvegicus; assay: Compound was tested for inhibition of Medial perforant path(MPP) neurotransmission in hippocampus.; type: functional
# Rattus norvegicus [8] = organism: Rattus norvegicus; assay: Hill coefficient value of compound was evaluated for [3H]-APB binding to rat brain synaptic plasma
# How it was run: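 Rat forebrain synaptic plasma membranes (Holtzman rats, 30–90 days; sucrose gradient, 1.0–1.3 M interface; 3–5 mg protein/mL stock). Membranes ≤200 μg/mL preincubated 5 min at 33 °C, then 1 h at 33 °C. Final: 50 mM HEPES pH 7.4, 10 mM CaCl2, 100 nM DL-[3H]APB, displacer up to 1 mM. Separation by centrifugation, scintillation counting. Nonspecific binding with 1 mM unlabeled ligand. Triplicates on ≥3 membrane preparations.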
# Rattus norvegicus [9] = organism: Rattus norvegicus; assay: Compound was tested for inhibition of hippocampal excitatory neurotransmission in schaffer collateral -CA1 pyramidal cells.; type: functional; how it was run: as §1
smiles,measurement,setting,value
N[C@@]1(C(=O)O)CCC[C@@H](P(=O)(O)O)C1,IC50,Rattus norvegicus [1],9.6 mM
same,IC50,Rattus norvegicus [2],5800 µM
same,IC50,Rattus norvegicus [3],10 mM
same,IC50,Rattus norvegicus [4],750 µM
same,Ratio,[5],7.7
same,Ratio,[6],1.7
N[C@@H](CCP(=O)(O)O)C(=O)O,IC50,Rattus norvegicus [2],2.5 µM
same,IC50,Rattus norvegicus [7],45 µM
same,IC50,Rattus norvegicus [4],1.5 µM
same,nH,Rattus norvegicus [8],0.8
same,Ratio,[6],18
same,IC50,Rattus norvegicus [9],2.5 mM
N[C@@]1(C(=O)O)CC[C@H](P(=O)(O)O)C1,IC50,Rattus norvegicus [1],3.8 mM
same,IC50,Rattus norvegicus [2],960 µM
same,IC50,Rattus norvegicus [3],2.4 mM
same,IC50,Rattus norvegicus [4],4.7 µM
same,nH,Rattus norvegicus [8],1
same,Ratio,[6],2.5
N[C@@]1(C(=O)O)CC[C@@H](P(=O)(O)O)C1,IC50,Rattus norvegicus [1],> 10 mM
same,IC50,Rattus norvegicus [2],130 µM
same,IC50,Rattus norvegicus [3],1.85 mM
same,IC50,Rattus norvegicus [4],80 µM
same,nH,Rattus norvegicus [8],1
N[C@@]1(C(=O)O)CCC[C@H](P(=O)(O)O)C1,IC50,Rattus norvegicus [1],8.1 mM
same,IC50,Rattus norvegicus [2],3100 µM
same,IC50,Rattus norvegicus [3],7.3 mM
same,IC50,Rattus norvegicus [4],840 µM
same,Ratio,[5],3.7
same,Ratio,[6],2.4
